Source: ChEMBL document CHEMBL4346672, “Antimicrobial and KPC/AmpC inhibitory activity of functionalized benzosiloxaboroles” (Eur J Med Chem, 2019)
In brackets after ≈: the same amount, converted by molar mass. Activity calls are given as the source filed them. The rule behind the calls is not given here.

What was measured:
Acinetobacter baumannii [1] = test: microbe, parasite or virus in culture; details: ATCC 19606, 18 h
Burkholderia cepacia [2] = test: Antibacterial activity against Burkholderia cepacia ATCC 25416 measured after 18 hrs by CLSI broth dilution method; assay type: functional; details: ATCC 25416, 18 h
Summary of the method: (§1)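 Broth MIC in Mueller-Hinton II broth following CLSI, compounds dissolved in DMSO. Strains subcultured twice on tryptic soy agar before testing. Growth read after 35 °C, 18 h.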

Acinetobacter baumannii [3] = test: Antibacterial activity against Acinetobacter baumannii ATCC 19606 measured after 18 hrs by CLSI broth dilution method; assay type: functional; details: ATCC 19606, 18 h
Summary of the method: as §1

[4] = test system: Bordetella bronchiseptica; test: Antibacterial activity against Bordetella bronchiseptica ATCC 4617 assessed as diameter of zone inhibition measured after 18 hrs by CLSI disc diffusion method; assay type: functional
Summary of the method: (§2)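 Disc diffusion on Mueller-Hinton II agar. Compounds dissolved in DMSO. Strains stored at -80 °C and subcultured twice on tryptic soy agar before testing. Inhibition zones read after 35 °C, 18 h.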

Escherichia coli [5] = test: microbe, parasite or virus in culture; details: ATCC 25922, 18 h
Enterococcus faecalis [6] = test: Antibacterial activity against Enterococcus faecalis ATCC 29212 measured after 18 hrs by CLSI broth dilution method; assay type: functional; details: ATCC 29212, 18 h
Summary of the method: as §1

Enterobacter cloacae [7] = test: microbe, parasite or virus in culture; details: DSM 6234, 18 h
Burkholderia cepacia [8] = test: Bactericidal activity against Burkholderia cepacia ATCC 25416 measured after 18 hrs by CLSI broth dilution method; assay type: functional; details: ATCC 25416, 18 h
Summary of the method: (§3)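 Strains stored at -80 °C and subcultured twice on tryptic soy agar before testing. Compounds dissolved in DMSO. […] MBC then determined per CLSI recommendations.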

Klebsiella pneumoniae [9] = test: Antibacterial activity against Klebsiella pneumoniae ATCC 13883 measured after 18 hrs by CLSI broth dilution method; assay type: functional; details: ATCC 13883, 18 h
Summary of the method: as §1

Klebsiella pneumoniae [10] = test: microbe, parasite or virus in culture; details: ATCC 13883, 18 h
Staphylococcus aureus [11] = test: Bactericidal activity against Staphylococcus aureus ATCC 6538P measured after 18 hrs by CLSI broth dilution method; assay type: functional
Summary of the method: as §3

Enterobacter cloacae [12] = test: Antibacterial activity against Enterobacter cloacae DSM 6234 assessed as diameter of zone inhibition measured after 18 hrs by CLSI disc diffusion method; assay type: functional
Summary of the method: as §2

Pseudomonas aeruginosa [13] = test: Antibacterial activity against Pseudomonas aeruginosa ATCC 27853 assessed as diameter of zone inhibition measured after 18 hrs by CLSI disc diffusion method; assay type: functional, organism-based
Summary of the method: as §2

Enterococcus faecalis [14] = test: Bactericidal activity against Enterococcus faecalis ATCC 29212 measured after 18 hrs by CLSI broth dilution method; assay type: functional; details: ATCC 29212, 18 h
Summary of the method: as §3

Staphylococcus aureus [15] = test: microbe, parasite or virus in culture; details: ATCC 6538P, 18 h, read-out: DIZ
Serratia marcescens = test: Antibacterial activity against Serratia marcescens ATCC 13880 measured after 18 hrs by CLSI broth dilution method; assay type: functional; details: ATCC 13880, 18 h
Summary of the method: as §1

Proteus mirabilis [16] = test: Antibacterial activity against Proteus mirabilis ATCC 12453 assessed as diameter of zone inhibition measured after 18 hrs by CLSI disc diffusion method; assay type: functional
Summary of the method: as §2

[17] = test system: Staphylococcus epidermidis; test: microbe, parasite or virus in culture; details: ATCC 12228, 18 h, read-out: DIZ
[18] = test system: Bordetella bronchiseptica; test: Bactericidal activity against Bordetella bronchiseptica ATCC 4617 measured after 18 hrs by CLSI broth dilution method; assay type: functional; details: ATCC 4617, 18 h
Summary of the method: as §3

[19] = test system: Stenotrophomonas maltophilia; test: Antibacterial activity against Stenotrophomonas maltophilia ATCC 13637 measured after 18 hrs by CLSI broth dilution method; assay type: functional; details: ATCC 13637, 18 h
Summary of the method: as §1

Bacillus subtilis = test: microbe, parasite or virus in culture; details: ATCC 6633, 18 h, read-out: DIZ
[20] = test system: Stenotrophomonas maltophilia; test: Antibacterial activity against Stenotrophomonas maltophilia ATCC 13637 assessed as diameter of zone inhibition measured after 18 hrs by CLSI disc diffusion method; assay type: functional
Summary of the method: as §2

Staphylococcus aureus [21] = test: Antibacterial activity against Staphylococcus aureus ATCC 6538P measured after 18 hrs by CLSI broth dilution method; assay type: functional
Summary of the method: as §1

Enterococcus faecium [22] = test: Antibacterial activity against Enterococcus faecium ATCC 6057 measured after 18 hrs by CLSI broth dilution method; assay type: functional; details: ATCC 6057, 18 h
Summary of the method: as §1

Acinetobacter baumannii [23] = test: Antibacterial activity against Acinetobacter baumannii ATCC 19606 assessed as diameter of zone inhibition measured after 18 hrs by CLSI disc diffusion method; assay type: functional
Summary of the method: as §2

[24] = test system: Staphylococcus epidermidis; test: Antibacterial activity against Staphylococcus epidermidis ATCC 12228 measured after 18 hrs by CLSI broth dilution method; assay type: functional; details: ATCC 12228, 18 h
Summary of the method: as §1

Enterococcus faecium [25] = test: Bactericidal activity against Enterococcus faecium ATCC 6057 measured after 18 hrs by CLSI broth dilution method; assay type: functional; details: ATCC 6057, 18 h
Summary of the method: as §3

Proteus mirabilis [26] = test: Antibacterial activity against Proteus mirabilis ATCC 12453 measured after 18 hrs by CLSI broth dilution method; assay type: functional; details: ATCC 12453, 18 h
Summary of the method: as §1

Escherichia coli [27] = test: Antibacterial activity against Escherichia coli ATCC 25922 measured after 18 hrs by CLSI broth dilution method; assay type: functional; details: ATCC 25922, 18 h
Summary of the method: as §1

Enterobacter cloacae [28] = test: Antibacterial activity against Enterobacter cloacae DSM 6234 measured after 18 hrs by CLSI broth dilution method; assay type: functional; details: DSM 6234, 18 h
Summary of the method: as §1

Escherichia coli [29] = test: Antibacterial activity against Escherichia coli ATCC 25922 assessed as diameter of zone inhibition measured after 18 hrs by CLSI disc diffusion method; assay type: functional
Summary of the method: as §2

[30] = test system: Staphylococcus epidermidis; test: Bactericidal activity against Staphylococcus epidermidis ATCC 12228 measured after 18 hrs by CLSI broth dilution method; assay type: functional; details: ATCC 12228, 18 h
Summary of the method: as §3

[31] = test system: Bordetella bronchiseptica; test: Antibacterial activity against Bordetella bronchiseptica ATCC 4617 measured after 18 hrs by CLSI broth dilution method; assay type: functional; details: ATCC 4617, 18 h
Summary of the method: as §1

Burkholderia cepacia [32] = test: Antibacterial activity against Burkholderia cepacia ATCC 25416 assessed as diameter of zone inhibition measured after 18 hrs by CLSI disc diffusion method; assay type: functional
Summary of the method: as §2

Pseudomonas aeruginosa [33] = test: Antibacterial activity against Pseudomonas aeruginosa ATCC 27853 measured after 18 hrs by CLSI broth dilution method; assay type: functional; details: ATCC 27853, 18 h
Summary of the method: as §1

SMILES: O=C1CN(/N=C/c2ccc([N+](=O)[O-])o2)C(=O)N1 [NITROFURANTOIN]
- MBC (Acinetobacter baumannii [1]): 128 µg/mL (≈ 537 µM)
- MIC (Burkholderia cepacia [2]): 32 µg/mL (≈ 134 µM)
- MIC (Acinetobacter baumannii [3]): 64 µg/mL (≈ 269 µM)
- diameter of the inhibition zone (DIZ) [4]: inactive
- MBC (Escherichia coli [5]): 8 µg/mL (≈ 33.6 µM)
- MIC (Enterococcus faecalis [6]): 8 µg/mL (≈ 33.6 µM)
- MBC (Enterobacter cloacae [7]): 32 µg/mL (≈ 134 µM)
- MBC (Burkholderia cepacia [8]): 32 µg/mL (≈ 134 µM)
- MIC (Klebsiella pneumoniae [9]): 32 µg/mL (≈ 134 µM)
- MBC (Klebsiella pneumoniae [10]): 32 µg/mL (≈ 134 µM)
- MBC (Staphylococcus aureus [11]): 16 µg/mL (≈ 67.2 µM)
- diameter of the inhibition zone (DIZ) (Enterobacter cloacae [12]): 17 mm
- diameter of the inhibition zone (DIZ) (Pseudomonas aeruginosa [13]): inactive
- MBC (Enterococcus faecalis [14]): 128 µg/mL (≈ 537 µM)
- zone of inhibition at 300 µg/disc (Staphylococcus aureus [15]): 24 mm
- MIC (Serratia marcescens): 128 µg/mL (≈ 537 µM)
- diameter of the inhibition zone (DIZ) (Proteus mirabilis [16]): 9 mm
- zone of inhibition at 300 µg/disc [17]: 31 mm
- MBC [18]: 128 µg/mL (≈ 537 µM)
- MIC [19]: 128 µg/mL (≈ 537 µM)
- zone of inhibition at 300 µg/disc (Bacillus subtilis): 30 mm
- diameter of the inhibition zone (DIZ) [20]: inactive
- MIC (Staphylococcus aureus [21]): 8 µg/mL (≈ 33.6 µM)
- MIC (Enterococcus faecium [22]): 8 µg/mL (≈ 33.6 µM)
- diameter of the inhibition zone (DIZ) (Acinetobacter baumannii [23]): 9 mm
- MIC [24]: 4 µg/mL (≈ 16.8 µM)
- MBC (Enterococcus faecium [25]): > 128 µg/mL
- MIC (Proteus mirabilis [26]): 128 µg/mL (≈ 537 µM)
- MIC (Escherichia coli [27]): 8 µg/mL (≈ 33.6 µM)
- MIC (Enterobacter cloacae [28]): 32 µg/mL (≈ 134 µM)
- diameter of the inhibition zone (DIZ) (Escherichia coli [29]): 24 mm
- MBC [30]: 8 µg/mL (≈ 33.6 µM)
- MIC [31]: 64 µg/mL (≈ 269 µM)
- diameter of the inhibition zone (DIZ) (Burkholderia cepacia [32]): 12 mm
- MIC (Pseudomonas aeruginosa [33]): > 128 µg/mL
